Screens from PubChem BioAssay.
SUMO1-SIM PPI = modulators of human SUMO1-mediated protein-protein interactions; P63165; SUMO1 binding to a labelled peptide, TR-FRET, 1 h; inhibition, % at 20 µM; hit rate 0.33% among 360,000; AID 602429; in the data active = inhibition above about 37%
DNMT1 block = blocks human DNA methyltransferase DNMT1 | P26358 | DNMT1 molecular beacon, Hinp1I cleavage, fluorescence | inhibition (reported as % activation of signal), % at 10 µM | hit rate 0.83% among 360,000 | AID 588458; in the data active = inhibition above about 50%
HKDC1 inh = inhibitors of human hexokinase HKDC1 | Q2TB90 | recombinant HKDC1, G6PDH/diaphorase resazurin coupled fluorescence | inhibition, % at 20 µM | hit rate 0.16% among 340,000;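 active = inhibition above about 35% when tested at 20 µM, limit read from the data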
Target sequence (Q2TB90 whole entry, looked up): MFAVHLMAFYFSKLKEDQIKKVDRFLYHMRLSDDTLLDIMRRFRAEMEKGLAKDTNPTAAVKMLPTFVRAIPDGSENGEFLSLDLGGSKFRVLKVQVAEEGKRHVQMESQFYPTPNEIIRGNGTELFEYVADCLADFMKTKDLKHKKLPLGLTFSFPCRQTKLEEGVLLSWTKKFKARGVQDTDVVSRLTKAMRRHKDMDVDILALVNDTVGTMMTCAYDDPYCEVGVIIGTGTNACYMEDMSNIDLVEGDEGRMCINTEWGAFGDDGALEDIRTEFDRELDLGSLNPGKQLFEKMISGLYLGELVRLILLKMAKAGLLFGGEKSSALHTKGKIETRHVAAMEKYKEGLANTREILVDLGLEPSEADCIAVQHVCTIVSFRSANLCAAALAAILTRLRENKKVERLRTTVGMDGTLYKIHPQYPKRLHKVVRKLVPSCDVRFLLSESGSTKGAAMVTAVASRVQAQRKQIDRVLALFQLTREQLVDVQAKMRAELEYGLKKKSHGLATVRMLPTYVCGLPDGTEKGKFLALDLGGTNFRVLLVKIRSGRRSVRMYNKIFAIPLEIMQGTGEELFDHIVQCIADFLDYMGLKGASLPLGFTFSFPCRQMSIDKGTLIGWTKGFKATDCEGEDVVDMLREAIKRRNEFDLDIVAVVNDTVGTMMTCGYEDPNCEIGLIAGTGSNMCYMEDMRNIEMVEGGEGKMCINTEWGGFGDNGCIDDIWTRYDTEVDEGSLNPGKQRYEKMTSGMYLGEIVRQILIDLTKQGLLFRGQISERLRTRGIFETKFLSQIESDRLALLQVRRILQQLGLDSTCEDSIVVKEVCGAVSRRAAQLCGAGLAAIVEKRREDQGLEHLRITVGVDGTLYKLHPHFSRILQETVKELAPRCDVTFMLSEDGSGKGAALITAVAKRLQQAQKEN
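test system = in-house recombinant HK5 (HKDC1) enzyme | amount = HKDC1 at 5 µg/mL | control set = DMSO-enzyme wells negative, buffer-substituted wells positive | compound = one dose of 20 µM, 1% DMSO | schedule = reaction time 90 min, room temperature, protected from light | technique = resorufin fluorescence at 613 nm | reagent = glucose with 1 mM ATP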
Scp1 inh = inhibitors of human Scp-1 phosphatase; Recombinant Scp1, phosphopeptide, malachite green phosphate absorbance; inhibition, % at 20 µM; hit rate 0.88% among 340,000; AID 493091;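 active = inhibition above about 50% at 20 µM, limit read from the data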
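assay system = SCP-1 phosphatase catalytic domain, residues 76-261 | buffer or medium = 50 mM Tris acetate pH 5.5, 0.005% Tween-20, 10 mM MgCl2 | incubation = enzyme reaction 45 min at room temperature, colour 5 min, stabilisation 30 min | signal = Phosphate-binding colour reagent, absorbance read at 630 nm | measure = % inhibition at 20 µM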
LMPTP inh = blocks human LMPTP phosphatase; P24666; recombinant LMPTP-A, OMFP fluorogenic substrate, fluorescence intensity; inhibition, % at 20 µM; hit rate 0.22% among 360,000; AID 651560;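 active = compounds that cut the enzyme signal by at least half of the control window in the single-dose screen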
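test system = LMPTP-A | amount = 0.625 nM LMPTP-A final | reagent = fluorogenic phosphatase substrate OMFP at 400 µM final | incubation = 50 min at room temperature | benchmarks = no-enzyme low control, uninhibited high control | medium = Bis-Tris pH 6.0, DTT, detergent | signal = fluorescence intensity of OMFP turnover product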
STEP inh = STEP (human) phosphatase inhibition; P54829; recombinant STEP, OMFP fluorogenic substrate, fluorescence; inhibition, % at 20 µM; hit rate 0.25% among 360,000; AID 588621;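 active = inhibition at 20 µM, scaled per plate between control wells, above about 37%, limit read from the data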
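System: isolated STEP enzyme; schedule: 20 min enzyme reaction at room temperature, protected from light; medium: Bis-Tris buffer pH 6.0, 2.5 mM DTT, 0.005% Tween 20; signal: fluorescence, 480/540 nm; dosing: single compound dose of 20 µM, 1% DMSO final; also added: OMFP substrate, 25 µM final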
Scp-1 conf = Scp-1 (human) inhibition, single-dose confirmed. inhibition, % at 20 µM. hit rate 61% among 2,500. shares compounds with Scp1 inh. recombinant SCP-1 catalytic domain, phosphate release, malachite green absorbance
Scp-1 MG ctr = counter-screen for Scp-1 inhibitors: colorimetric interference; shares compounds with Scp1 inh; Colorimetric interference counterscreen, malachite green absorbance 630 nm; 2,500 tested, under 10 active; apparent inhibition (interference), % at 20 µM;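 also: compounds added after enzyme reaction finished so only phosphate colour detection is probed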
Scp1 DSF = validation of human Scp-1 inhibitors by thermal shift binding | thermal shift relative to vanadate control, % at 40 µM | hit rate 25% among 1,500 | AID 540329 | Recombinant SCP1, Sypro Orange thermal shift Tm | shares compounds with Scp1 inh;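 active = substances whose mean melting-temperature shift, as a percentage of the reference inhibitor's shift, reaches about 5.3%, limit read from the data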
Of the large screens only hits and unclear results are named; the others gave an inactive call (follow-up assays come after a bar, where shown). Hits are enriched below; roughly 1.8% of the tested compounds scored in any of these assays.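 The calls were made as follows, unless noted: active = inhibition of at least 30% at 20 µM; inactive = the rest.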

CC(C)S(=O)(=O)C1=NSC2=NC(=O)/C(=C\c3ccc(-c4cccc(C(=O)O)c4)o3)C(=N)N21	Scp1 inh 65 | Scp-1 conf 68 | Scp-1 MG ctr inactive | Scp1 DSF inactive
Cc1ccc(S(=O)(=O)N[C@H](C(=O)OCC(=O)NC(=O)NCc2ccco2)C(C)C)cc1	Scp1 inh 62 | Scp-1 conf inactive | Scp-1 MG ctr inactive
CCN(CC)c1ccc(S(=O)(=O)N2CCOCC2)cc1NC(=O)CNCc1ccccc1	none
COc1ccc(-c2c(C(C)=O)c(C)nc3sc4c(=O)[nH]nnc4c23)cc1	none
Cc1ccccc1NC(=O)CSc1n[nH]c(-c2ccccn2)n1	Scp1 inh 63 | Scp-1 conf inactive | Scp-1 MG ctr inactive
Cn1nc(C(=O)Nc2ccc(-n3cnnn3)cc2)c2ccccc2c1=O	Scp1 inh 99 | Scp-1 conf 70 | Scp-1 MG ctr inactive | Scp1 DSF inactive
O=C(Nc1ccc(Cl)cc1)OCc1cn(-c2ccc(Cl)cc2)nn1	Scp1 inh 84 | Scp-1 conf inactive | Scp-1 MG ctr inactive
CCNC(=O)C1CCCN(C(=O)c2cccc(C#N)c2)CC1 (centres undefined)	none (no result: HKDC1 inh, Scp1 inh)
CCN1/C(=C/c2ccc3cccc(C)c3[n+]2CC)Sc2ccccc21	none
CCOC(=O)/C=C1\CN(Cc2cc(OC)c(OC)c(OC)c2)S(=O)(=O)c2ccc(C(F)(F)F)cc21	Scp1 inh 88 | Scp-1 conf 57 | Scp-1 MG ctr inactive | Scp1 DSF inactive
COc1ccc(Cc2c(-c3ccco3)nc3c(C)cc(Br)cn23)c(C)c1	none (no result: HKDC1 inh, Scp1 inh)
CCCc1ccc(C(=O)NC(=O)c2ccccc2O)cc1	Scp1 inh 67, STEP inh 48 | Scp-1 conf 89 | Scp-1 MG ctr inactive | Scp1 DSF inactive
COc1ccc(C=O)cc1CSc1ccccn1	none
Cc1noc(C)c1NC(=O)N(C)C[C@H]1Oc2ccc(NC(=O)Nc3ccccc3)cc2C(=O)N([C@H](C)CO)C[C@@H]1C	Scp1 inh 65 | Scp-1 conf inactive | Scp-1 MG ctr inactive
COc1ccccc1-c1sc2cc3c(cc2c1C#CC1(O)CCCCC1)OCO3	Scp1 inh 56 | Scp-1 conf inactive | Scp-1 MG ctr inactive
C[C@@H](c1ccccc1)N1C[C@H](COCc2ccccc2)Oc2cc(N3CC[C@H](N(C)C)C3)ccc2S1(=O)=O	none (no result: DNMT1 block, HKDC1 inh, Scp1 inh, STEP inh)
COc1ccccc1-c1oc2ccccc2c1C#CC1(O)CCCCC1	Scp1 inh 89 | Scp-1 conf inactive | Scp-1 MG ctr inactive
CSc1nnc(-c2cc[n+](C)cc2)n1CCO	Scp1 inh 66 | Scp-1 conf inactive | Scp-1 MG ctr inactive
C=CCn1c(N)cc(=O)nc1SC(C)C(=O)Nc1cccc2ccccc12 (centres undefined)	none | Scp-1 conf inactive | Scp-1 MG ctr inactive
COc1ccc(S(=O)(=O)N(C)C[C@H]2Oc3ccc(NC(=O)c4ccncc4)cc3C(=O)N([C@H](C)CO)C[C@@H]2C)cc1	Scp1 inh 74 | Scp-1 conf inactive | Scp-1 MG ctr inactive
CC(=O)N1CCc2cc(S(=O)(=O)CCC(=O)N3CCN(c4ccccc4F)CC3)ccc21	none
Cc1csc(NC(=O)CCn2c(=O)oc3ccccc32)n1	none
Cc1noc(C)c1NC(=O)Nc1ccc2c(c1)C(=O)N([C@H](C)CO)C[C@H](C)[C@@H](CN(C)C(=O)Nc1c(C)noc1C)O2	none
COc1cc2c(cc1NC(=O)CSc1ccc(C)cc1)oc1ccccc12	none
Cc1cc(Br)cn2c(Cc3ccccc3)c(-c3ccco3)nc12	none (no result: HKDC1 inh, Scp1 inh)
C[C@H](CO)N1C[C@H](C)[C@@H](CN(C)Cc2ccc(-c3ccccc3)cc2)Oc2c(NS(=O)(=O)c3ccccc3)cccc2C1=O	Scp1 inh 62 | Scp-1 conf inactive | Scp-1 MG ctr inactive
C[C@H](CO)N1C[C@H](C)[C@@H](CN(C)Cc2ccc(C(=O)O)cc2)Oc2c(NS(=O)(=O)c3cccs3)cccc2C1=O	Scp1 inh 50 | Scp-1 conf inactive | Scp-1 MG ctr inactive
